MDM2 E3 inh: MDM2-luciferase reporter signal enhancers, primary screen, MDM2 E3 ligase inhibitor project, cell-based, luminescence, 1536-well; cell-based MDM2 ubiquitination luciferase reporter, 2 h; 0 = plate control, 100 = twice control, blank-subtracted; hit rate 0.11% among 210,000; signal enhancement, % at 5 µM;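 active = signal enhancement of 30% or more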;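 also: luminescence tracks abundance of the self-degrading MDM2-luciferase fusion protein; higher signal means inhibition of MDM2 E3 ligase activity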
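Test system: stable mammalian line carrying autodegrading MDM2–luciferase fusion reporter; quantity: 2000 cells in each well; times: 4 h cell settling then 2 h compound exposure, 37 °C; detection: luminescence with SteadyLite reagent, 15 min at room temperature; evaluation: percent signal gain over controls, blank-subtracted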
p97 ATPase inh: inhibitors of human p97 ATPase, primary screen, biochemical. Transitional endoplasmic reticulum ATPase (Homo sapiens), P55072. recombinant p97 ATPase, Kinase-Glo ATP luminescence, 3 h. inhibition, % at 8 µM. hit rate 0.42% among 220,000; in the data active = inhibition above about 15%
KCC2 mod: KCC2 cotransporter modulators, thallium flux, primary screen, cell-based, HEK293 KCC2, FluoZin-2 fluorescence, MLSMR. Solute carrier family 12 member 5 (Homo sapiens), Q9H2X9. KCC2 cells, thallium flux FluoZin-2 fluorescence. B-score of Tl+ flux slope (higher = more flux/activation; lower = inhibition) at 10 µM. hit rate 2.2% among 190,000;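 active = thallium flux slope and its plate-corrected score both differing from the plate sample mean at a set confidence after two filtering rounds, in either direction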;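 also: slope of fluorescence scaled to starting intensity during 10 to 20 s after thallium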
DTT redox prof: compounds producing H2O2 with reducing agent – biochemical, NIH compound library profiling, artefact control for MLSCN library redox annotation, primary screen | DTT-dependent redox cycling H2O2, phenol red/HRP absorbance; 100% = 100 µM peroxide control, 0% = buffer | activation, % at 10 µM | hit rate 0.03% among 200,000 | AID 878, 2007;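 active = activation of at least 50% relative to the plate's high and low controls in the primary single-dose screen; inactive = activation below 50%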;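 also: compound incubated with DTT at 0.8 mM final as the reducing agent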
ROMK primary: ROMK potassium channel modulators, primary screen, cell-based, thallium flux, MLSMR library; hit rate 2% among 130,000; Tet-inducible ROMK, thallium flux fluorescence; actives lie on both sides; B-score at 10 µM;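 active = signal ratio slope over the read window, or its plate-corrected B-score, at least 3 SD from the plate mean, either direction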;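 also: B-score of the F/F0 ratio slope over 7 to 12 s after thallium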
PKD1 inh: inhibitors of human PKD1 kinase, biochemical, fluorescence polarization | hit rate 0.056% among 200,000 | PKD1 kinase fluorescence polarization assay | Serine/threonine-protein kinase D1 (Homo sapiens), Q15139 | inhibition, % (concentration not given with the values) | AID 797, 2007; in the data active = inhibition above about 50%
Target sequence (Q15139 whole entry, looked up): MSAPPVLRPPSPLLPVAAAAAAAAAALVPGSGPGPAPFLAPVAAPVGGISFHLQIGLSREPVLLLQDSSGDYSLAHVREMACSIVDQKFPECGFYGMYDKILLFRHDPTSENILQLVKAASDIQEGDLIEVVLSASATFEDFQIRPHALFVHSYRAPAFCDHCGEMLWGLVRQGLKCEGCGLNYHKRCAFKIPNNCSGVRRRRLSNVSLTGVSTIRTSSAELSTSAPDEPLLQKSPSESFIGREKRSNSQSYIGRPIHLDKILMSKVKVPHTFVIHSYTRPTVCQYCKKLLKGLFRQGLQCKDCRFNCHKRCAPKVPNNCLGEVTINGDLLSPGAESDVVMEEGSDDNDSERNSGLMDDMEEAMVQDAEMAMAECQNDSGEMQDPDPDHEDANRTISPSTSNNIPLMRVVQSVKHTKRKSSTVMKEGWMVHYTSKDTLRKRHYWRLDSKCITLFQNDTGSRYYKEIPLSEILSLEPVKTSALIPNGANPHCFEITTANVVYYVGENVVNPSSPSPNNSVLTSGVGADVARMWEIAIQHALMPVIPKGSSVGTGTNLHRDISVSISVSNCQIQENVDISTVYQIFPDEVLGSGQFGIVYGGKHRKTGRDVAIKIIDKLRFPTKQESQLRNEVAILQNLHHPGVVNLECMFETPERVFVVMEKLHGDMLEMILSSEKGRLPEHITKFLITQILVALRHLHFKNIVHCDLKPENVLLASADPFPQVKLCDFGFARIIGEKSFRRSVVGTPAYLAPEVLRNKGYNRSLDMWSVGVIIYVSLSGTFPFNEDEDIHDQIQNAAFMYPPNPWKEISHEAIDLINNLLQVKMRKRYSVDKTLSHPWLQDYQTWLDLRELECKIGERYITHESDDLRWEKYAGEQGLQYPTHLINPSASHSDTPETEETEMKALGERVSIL
KCC2 sec1: KCC2 modulators in sodium-free buffer, confirmation, cell-based, HEK293 KCC2, thallium flux, secondary assay | normalised thallium flux (F/F0 slope) at 10 µM | shares compounds with KCC2 mod | FluoZin2 fluorescence; active compounds read high | hit rate 15% among 3,700 | AID 1713, 2009;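 active = thallium flux slope above the same plate's solvent-only control mean plus 3 SD; inconclusive = the two replicate wells disagree; inactive = no significant difference from solvent-only control wells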
KCC2 bumet counter: thallium flux persisting under bumetanide in KCC2 cells, confirmation, counter-screen for KCC2 modulator project, cell-based, HEK293 KCC2, FluoZin2, secondary assay 3; shares compounds with KCC2 mod; normalized thallium flux at 10 µM; hit rate 49% among 3,700; HEK293-KCC2 + bumetanide/ouabain; active compounds read high;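 active = thallium entry rate above the same plate's blocked-transporter control wells by more than 3 SD; inconclusive = the two repeat wells disagree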;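 also: raw slope of fluorescence over initial fluorescence between 10 and 20 s after thallium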
KCC2 sec2: KCC2 modulators without ouabain present, confirmation, cell-based, HEK293 KCC2, thallium flux, FluoZin2, secondary assay 2. thallium flux FluoZin2 fluorescence; actives lie on both sides; F/F0 rise rate, 10–20 s post-thallium. shares compounds with KCC2 mod. hit rate 23% among 3,700. normalized thallium flux at 10 µM. AID 1715, 2009;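 active = thallium flux slope more than 3 SD above or below the plate's solvent-only control mean, mostly below; inconclusive = the two repeat wells disagreed; inactive = no significant shift from solvent-only controls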
HEK293 Tl flux: thallium flux modulation in parental HEK cells, confirmation, counter-screen for KCC2 modulator project, cell-based, counterscreen 1; HEK293 parental cells, thallium flux FluoZin2, ouabain; baseline-ratio fluorescence slope, 10–20 s after thallium; hit rate 46% among 3,700; shares compounds with KCC2 mod; thallium flux rate (normalised fluorescence) at 10 µM;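 active = thallium flux rate significantly above the same plate's solvent-only control wells, beyond their mean plus 3 SD; inconclusive = the two replicate wells gave conflicting results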
KCC2 ouabain: KCC2 inhibitors and activators, ouabain retest, confirmation, HEK-KCC2 cells; shares compounds with KCC2 mod; HEK293-KCC2, thallium flux FluoZin2 fluorescence; bidirectional: low = inhibitor, high = activator; raw Tl+ flux slope (below DMSO = inhibition, above = activation) at 10 µM; hit rate 48% among 3,700; AID 1717, 2009;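 active = thallium flux slope beyond 3 SD from same-plate DMSO control mean in most replicates, usually higher, sometimes lower; inconclusive = repeat tests gave conflicting results; inactive = no significant difference from controls in most replicates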;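 also: slope of initial-normalized fluorescence between seconds 10 and 20 after thallium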
HEK293 Tl flux2: native HEK Tl+ uptake effects, second counter-screen – HEK cells, counterscreen 2, counter-screen for KCC2 modulator project, confirmation; shares compounds with KCC2 mod; HEK293 parental, thallium flux FluoZin-2 fluorescence slope; thallium flux slope at 10 µM; hit rate 33% among 3,700; AID 1718, 2009;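 active = thallium flux slope above the same plate's solvent-control mean plus 3 SD in both duplicate wells; inconclusive = duplicate wells that disagreed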;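 also: run without ouabain in cells lacking the KCC2 cotransporter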
Numbers stand for hits; n = inactive; u = inconclusive; x = no result given. Sampled rows, rich in hits. Any-hit rate of the full collection: about 3.4%.

SMILES	MDM2 E3 inh	p97 ATPase inh	KCC2 mod	DTT redox prof	ROMK primary	PKD1 inh	KCC2 sec1	KCC2 bumet counter	KCC2 sec2	HEK293 Tl flux	KCC2 ouabain	HEK293 Tl flux2
O=C(NCC1CCCO1)c1sc2ccccc2c1Cl (centres undefined)	n	n	n	n	x	n	x	x	x	x	x	x
Clc1ccc(Oc2nc(N3CCOCC3)nc(N3CCOCC3)n2)cc1	n	n	7.6	n	n	n	n	n	n	n	n	u
CCOC(=O)c1ccc(N2C(=O)c3n[nH]c(C)c3C2c2ccc(OC)cc2)cc1 (centres undefined)	n	n	n	n	x	n	x	x	x	x	x	x
Cn1cccc1/C=N/NC(=O)c1cccnc1	n	n	2.98	n	n	n	n	n	n	n	n	n
NC(=O)c1ccc(F)cc1	n	n	n	n	n	n	n	n	n	n	n	n
O=C(Nc1nc(-c2ccccc2)cs1)c1cccs1	n	n	n	n	x	n	u	0.0094	n	n	u	n
COC(=O)c1ccc2c(=O)n(CCCCCC(=O)NCCNC(C)=O)c(=O)[nH]c2c1	n	n	5.37	n	n	n	n	n	n	n	n	n
CC(C)NC(=S)N/N=C/c1sc(N2CCCCC2)nc1-c1cccs1	x	n	3.1	n	n	n	n	0.011	n	0.0099	n	n
COC(=O)c1ccc(NC(=O)CSC2=NC(=O)C(c3ccccc3)C(=O)N2)cc1 (centres undefined)	n	n	9.2	n	n	n	n	u	n	n	n	u
O=C(c1cc([N+](=O)[O-])ccc1N1CCCC1)N1CCCCC1	n	n	n	n	n	n	x	x	x	x	x	x
O=S(=O)(NCc1ccc(Cl)cc1)c1cccc2cccnc12	n	n	n	x	n	x	x	x	x	x	x	x
COc1ccc(C(C(=O)NC2CCCCC2)N(C(=O)c2cccs2)c2ccc3c(c2)OCO3)cc1 (centres undefined)	n	n	n	n	x	n	x	x	x	x	x	x
Cn1nc(-c2ccccc2)c(-c2nc(-c3cccc(C(F)(F)F)c3)no2)c1Cl	n	n	n	n	x	n	x	x	x	x	x	x
COC(=O)CN1C(=O)C2(C(C#N)=C(N)Oc3c2c(C)nn3-c2ccccc2)c2ccccc21 (centres undefined)	n	n	3.9	n	n	n	n	0.0057	n	n	n	n
CCc1cc(C(=O)O)c(NC(=O)C(c2ccccc2)c2ccccc2)s1	n	n	-4.3	n	n	n	n	0.0055	n	n	n	n
O=C(NC1CCCCC1)c1cc(C(=O)c2ccccc2Br)c[nH]1	n	n	x	n	n	n	x	x	x	x	x	x
O=C(C1CCN(S(=O)(=O)c2cnc[nH]2)CC1)N(CCc1ccccc1)Cc1ccccc1	x	n	n	n	n	n	x	x	x	x	x	x
C/C(=C\C(=O)c1ccncc1)Nc1ccccc1O	n	n	19	n	x	n	0.015	0.024	n	0.011	n	0.011
COc1ccc(-c2cc(C(=O)NNC(=S)NC(=O)c3c(-c4ccccc4)noc3C)[nH]n2)cc1	n	n	n	n	n	n	x	x	x	x	x	x
COc1ccc(/C=C/c2nnc(NC(=O)CSc3ccc(C)cc3)s2)cc1	x	n	n	x	x	x	x	x	x	x	x	x
Cc1ccc(-c2nn(-c3ccccc3)cc2/C=N/NC(=O)c2ccc(Br)o2)cc1	n	n	3.2	n	x	n	n	0.0066	n	0.01	n	0.014
CCCCCn1c(CNC(=O)CCC)nc2ccccc21	n	n	-4.64	n	x	n	n	n	n	n	n	u
CC(c1ccc(F)cc1)n1c(-c2cccs2)n[nH]c1=S (centres undefined)	n	n	5.2	n	n	n	n	0.017	n	0.014	u	0.016
COc1ccc(CNC(=O)CSc2nc3[nH]ncc3c(=O)n2-c2ccccc2Br)cc1	n	n	n	n	n	n	x	x	x	x	x	x
CC(=O)C(Sc1ncnc2sc3c(c12)CCCC3)C(C)=O	n	n	6.4	n	n	n	0.015	0.1	n	0.018	u	0.013
SMILES	MDM2 E3 inh	p97 ATPase inh	KCC2 mod	DTT redox prof	ROMK primary	PKD1 inh	KCC2 sec1	KCC2 bumet counter	KCC2 sec2	HEK293 Tl flux	KCC2 ouabain	HEK293 Tl flux2
CCNc1nc(SCCOc2ccc(Cl)cc2Cl)nc(N(C)C)n1	n	n	n	n	n	n	x	x	x	x	x	x
O=C(Nc1ccccc1N1CCCCC1)c1ncoc1-c1ccc(F)cc1	n	n	2.1	n	x	n	n	n	n	n	n	n
Cc1ccc(SCCNC(=O)/C=C/c2cccc([N+](=O)[O-])c2)cc1	x	n	-4.5	n	n	n	n	n	n	n	0.015	n
O=C(c1cc(COc2ccc(F)cc2Cl)on1)N1CCCC(OCc2cccnc2)C1 (centres undefined)	n	n	x	n	n	n	n	n	n	n	0.0145	u
CN(C(=O)c1cccc(C#N)c1)c1nnc(-c2ccncc2)s1	n	n	x	n	n	n	x	x	x	x	x	x
COc1ccccc1NC(=O)CSc1nccc(=O)[nH]1	n	n	n	n	x	n	x	x	x	x	x	x
Cc1csc(SCc2nnc(-c3ccc(Cl)cc3)o2)n1	n	n	n	n	n	n	x	x	x	x	x	x
COc1ccc(C(CNC(=O)CCOc2ccccc2)N(C)C)cc1 (centres undefined)	n	n	n	n	n	n	x	x	x	x	x	x
